CHOP inhibitor – inhibitors of CHOP promoter induction, primary screen, cell-based, unfolded protein response, luciferase reporter; CHO-K1 CHOP-promoter luciferase, tunicamycin-induced, 15-18 h; inhibition, % at 10 µM; 220,000 compounds, 3.8% hits; AID 2732, 2010;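 active means compounds that reduced the stress-induced luciferase reporter signal by more than about 70% of percent inhibition, limit read from the data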;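 further: 0% = tunicamycin plus vehicle and 100% = wells without tunicamycin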
XBP1 UPR activ – activators of adaptive XBP1 UPR arm, primary screen, cell-based, CHO-XBP1 luciferase reporter, luminescence, uHTS. IRE1-XBP1 UPR activation; percent of tunicamycin response, DMSO as zero. activation, % at 20 µM. 330,000 compounds, 0.33% hits;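 active means versus positive control, 20 µM dose yields 30% or more activation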;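 further: 100% = tunicamycin at 10 µg/mL and 0% = DMSO only wells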
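Test system: CHO-XBP1 luciferase reporter cells | Buffer or medium: Serum-containing F12 medium, 10% FBS | Schedule: 6 h compound exposure at 37 °C, 5% CO2 | Detection: Steady-Glo luciferase glow luminescence, 10 min after reagent addition | Read-out basis: Activation, % of tunicamycin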
UPR CHOP act – activators of apoptotic CHOP UPR arm, primary screen, cell-based, CHO-CHOP luciferase reporter, luminescence, uHTS | UPR activation; percent of tunicamycin response over DMSO baseline | activation, % at 10 µM | 330,000 compounds, 0.34% hits | AID 449763, 2010;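 active means at 10 µM dose, activation of 40% or more, normalized to positive control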;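 further: 100% = tunicamycin at 10 µg/mL and 0% = DMSO alone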
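Dosing – one dose, 10 µM in 0.5% DMSO · System – CHO-CHOP cells, stable luciferase reporter of PERK-eIF2a-CHOP signalling · Input – 500 cells/well · Control set – tunicamycin 10 µg/mL final as positive, DMSO-only wells as negative · Timing – 6 h compound treatment, 37 °C · Measure – % activation vs tunicamycin · Technique – luminescence read with Steady-Glo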
A1 inh – caspase 3/7 activation in MEF A1-2A-BIM cells, primary screen, A1 inhibitor project, cell-based, luminescence, HTS; caspase activation, % (test concentration not listed); 330,000 compounds, 0.066% hits; Caspase-Glo 3/7 luminescence, 3 h; percent of clofoctol response, vehicle zero;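 active means over half of replicate activation scores above 10%, or exactly half above 10 with the replicate mean above 10; inconclusive means replicate mean below 10 yet half the replicates above 10; inactive means over half of replicates below 10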
CHOP confirm – retest of CHOP induction inhibitors, confirmation, cell-based; 2,100 compounds, 45% hits; shares compounds with CHOP inhibitor; AID 504437, 2011; inhibition, % at 10 µM; CHO-CHOP promoter luciferase reporter, tunicamycin-induced, luminescence;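 active means mean of three repeat readings of reporter signal inhibition above a set limit, cut at about 70% in these data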;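 further: 0% = tunicamycin plus vehicle and 100% = wells lacking tunicamycin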
An asterisk follows results filed as active; ? = inconclusive; . = no result shown. Only a selection was taken, and hits are over-represented in it overall.

SMILES	CHOP inhibitor	XBP1 UPR activ	UPR CHOP act	A1 inh	CHOP confirm
CCOC(=O)c1cc(-c2ccccc2)nc2c1c(C)nn2-c1ccccn1	103*	5	1	0	108*
CCn1c(-c2ccco2)n[nH]c1=S	-20	-2	-1	-1	.
COc1ccc(CNC(=O)c2csnn2)cc1	-7	0	0	0	.
CC(C)(C)c1cc(OC(=O)c2ccccc2F)ccc1O	105*	0	1	1	17
Cc1c(OCc2ccccc2)c(=O)ccn1Cc1ccc(Cl)cc1	105*	4	-1	1	28
O=C(Cn1c(COc2ccccc2)nc2ccccc21)Nc1cc(Cl)cc(Cl)c1	109*	18	6	1	32
C=CCN1C(=O)/C(=C/c2ccc(OC(C)=O)c(OCC)c2[N+](=O)[O-])SC1=S	100*	.	.	.	114*
CCOC(=O)c1ccc(NC(=S)N(CCCN2CCCCCC2)Cc2ccco2)cc1	13	-2	3	0	.
COc1ccc(C(=O)COC(=O)CNC(=O)c2ccc(Cl)cc2Cl)c(OC)c1	.	2	1	0	.
CCC(NC(=O)Nc1nnc(C(F)(F)F)s1)(C(F)(F)F)C(F)(F)F	103*	-1	9	1	115*
Cc1ccccc1CS(=O)(=O)c1nnc([C@H](Cc2ccccc2)NC(=O)OC(C)(C)C)o1	112*	-7	-5	1	136*
Cc1nnc(SCC(=O)Nc2cc(C(N)=O)cc(C(N)=O)c2)n1-c1ccccc1	.	0	-1	0	.
Cc1cc(N/N=C/c2ccc(O)c(C)c2O)nc(-c2ccccc2O)n1	107*	.	.	0	28
O=C(COc1ccc(Cl)cc1)N1CCCCC1	-23	1	4	-1	.
Cc1cc(=O)n2c(C(=O)Nc3ccc(C)c(C)c3)c(C(=O)Nc3ccccc3)sc2n1	97*	0	2	0	26
CCCCOP(=O)(OCCCC)C1(NS(=O)(=O)c2ccccc2)C=CC(=O)c2ccccc21 (configuration not stated)	96*	-1	1	0	63
CC(C)(C)c1ccc(-c2n[nH]c(=S)n2C2CCCC2)cc1	107*	0	0	0	121*
CCCC(C)C(=O)Nc1ccc(F)c(Cl)c1 (configuration not stated)	-11	0	-3	-5	.
O=C(Nc1ccccc1Cl)c1ccccc1Oc1ccc(C(F)(F)F)cc1[N+](=O)[O-]	105*	1	-3	1	81*
CCCCOCCCNS(=O)(=O)c1ccccc1	4	3	0	0	.
CCOc1cc(S(=O)(=O)Nc2ccc(CC)cc2)ccc1Cl	104*	3	0	0	111*
COc1ccc(OCc2cccc(C(=O)Nn3cc([N+](=O)[O-])cn3)c2)cc1	98*	-7	-11	-1	123*
CC(NC(=O)CCN1C(=O)c2ccccc2S1(=O)=O)c1ccccc1 (configuration not stated)	.	-2	-1	0	.
c1ccc(-c2nc(-c3ccccn3)no2)cc1	60	-9	-8	-7	.
COc1ccc(-c2cc(C(F)(F)F)c(C#N)c(SCC(=O)Nc3ccccc3C#N)n2)cc1	44	23	18	0	.
SMILES	CHOP inhibitor	XBP1 UPR activ	UPR CHOP act	A1 inh	CHOP confirm
Fc1ccc(OCc2nc(-c3ccncc3)n[nH]2)cc1	-1	1	-1	0	.
NCCCNC(=O)c1cc2ccccc2[nH]1	107*	-1	-1	0	11
O=C(N/N=C/c1ccc(Br)s1)Nc1ccccc1	97*	-2	4	1	59
COc1cccc(C2=NOC(C(=O)NCCCn3ccnc3)C2)c1 (configuration not stated)	8	-3	0	1	.
Cc1cccc(C2NS(=O)(=O)N=C2N)c1 (configuration not stated)	51	-2	5	0	.
COC(=O)CCNS(=O)(=O)c1ccc2nsnc2c1	.	3	0	0	.
Cc1cc2cc(C=C(C#N)C#N)c(Cl)nc2cc1C	97*	-2	10	0	2
CCC(C)[C@H](NC(=O)OC(C)(C)C)C(=O)N/N=C/C1=Cc2ccccc2OC1 (some centres not stated)	106*	2	0	0	40
COc1ccc(CNC(=O)c2ccc(N3CCOCC3)c([N+](=O)[O-])c2)cc1	13	0	4	1	.
CCOc1ccc(C2C=C(c3ccc(C)cc3)Nc3nnnn32)cc1 (configuration not stated)	107*	6	12	0	77*
CCCCn1c(N)c(N(CC)C(=O)c2ccc3c(c2)S(=O)(=O)c2ccccc2C3=O)c(=O)[nH]c1=O	18	-1	1	1	.
NS(=O)(=O)c1ccc(NCc2ccccc2OCc2ccc(F)cc2)cc1	42	-4	0	0	.
CC1=NN(c2ccc(C)c(C)c2)C(=O)/C1=C\C=C\c1ccc([N+](=O)[O-])o1	108*	1	25	1	21
CCOc1ccc(C(=O)Nc2cc(-c3nc4ccccc4[nH]3)ccc2C)cc1[N+](=O)[O-]	10	7	2	-1	.
CCOC(=O)c1ccc(NC(=O)c2nc[nH]c2C(=O)N[C@@H](C)C(=O)OC(C)(C)C)cc1	97*	-3	1	?	104*
O=c1cc(O)sc2ccccc12	1	0	-2	0	.
CCOc1cc(/C=C\[N+](=O)[O-])ccc1OCC(=O)Nc1ccccc1C	108*	-6	-11	31*	136*
Oc1c(C(c2ccc(Cl)cc2)N2CCCC2)cc(Cl)c2cccnc12 (configuration not stated)	4	3	11	2	.
N#C/C(=C\c1ccc([N+](=O)[O-])o1)c1nc2ccccc2[nH]1	106*	-6	-8	1	127*
CNc1ccc(Br)cc(C(=O)/C=C/c2cc(OC)ccc2OC)c1=O	-32	0	10	0	.
O=C(CSc1ccc2nnc(-c3cccc(F)c3)n2n1)N1CCCc2ccccc21	105*	1	0	0	33
Cc1cc(C)cc(C(=O)NC(CC(N)=O)c2ccc(N3CCC(Cc4ccccc4)CC3)c([N+](=O)[O-])c2)c1 (configuration not stated)	.	-1	-2	0	.
Cc1cc(N2CCN(c3ccccc3)CC2)nc(-c2ccccc2O)n1	-1	-2	0	0	.
CC1C/C(=C/c2ccccn2)C(=O)/C(=C/c2ccccn2)C1 (configuration not stated)	108*	-6	14	0	113*
CCc1ccc(OCc2n[nH]c(=S)n2C(C)CCCC(C)C)cc1 (configuration not stated)	105*	-2	0	-1	113*
Cn1ccnc1C(O)c1cccc(OCc2ccccc2)c1 (configuration not stated)	.	-6	0	0	.
Nc1sc(-c2ccccc2)cc1-c1n[nH]c(=S)n1C1CCCCC1	-20	4	-1	-1	.

Screens as filed in PubChem BioAssay.
